This note sets out measurements from ChEMBL document CHEMBL1149244, “Novel azido and isothiocyanato analogues of [3-(4-phenylalkylpiperazin-1-yl)propyl]bis(4-fluorophenyl)amines as potential irreversible ligands for the dopamine transporter” (J Med Chem, 2004).

Sequence of Sodium-dependent dopamine transporter (P23977 whole entry): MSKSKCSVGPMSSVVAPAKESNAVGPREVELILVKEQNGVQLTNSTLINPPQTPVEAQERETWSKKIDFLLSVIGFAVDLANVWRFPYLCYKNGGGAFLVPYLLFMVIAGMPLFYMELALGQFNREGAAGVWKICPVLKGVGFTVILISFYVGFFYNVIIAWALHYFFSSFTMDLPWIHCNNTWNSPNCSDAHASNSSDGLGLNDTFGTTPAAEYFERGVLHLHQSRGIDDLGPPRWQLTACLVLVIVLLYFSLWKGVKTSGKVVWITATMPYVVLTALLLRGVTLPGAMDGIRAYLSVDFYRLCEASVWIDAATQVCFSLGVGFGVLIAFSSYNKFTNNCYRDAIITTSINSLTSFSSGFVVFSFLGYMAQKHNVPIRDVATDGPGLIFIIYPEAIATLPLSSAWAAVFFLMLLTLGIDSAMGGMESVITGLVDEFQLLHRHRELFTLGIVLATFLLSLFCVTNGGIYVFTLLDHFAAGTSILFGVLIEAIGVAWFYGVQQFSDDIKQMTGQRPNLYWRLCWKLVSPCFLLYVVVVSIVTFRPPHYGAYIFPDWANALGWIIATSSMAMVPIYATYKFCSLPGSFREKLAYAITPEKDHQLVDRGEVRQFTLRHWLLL

The assay has as its target Sodium-dependent dopamine transporter (Rattus norvegicus, UniProt P23977). Put plainly: Displacement of [3H]WIN-35428 from DAT in Sprague-Dawley rat striatum. The method, boiled down:
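Male Sprague-Dawley rat striatal membranes (homogenized in ice-cold modified Krebs-HEPES, pH 7.4; washed by centrifugation), 2.5 mg original wet weight per tube, preincubated 5 min with or without test compound. Nonspecific binding defined with 0.1 mM cocaine. Filtration on BSA-presoaked GF/B filters, scintillation counting. Triplicates. IC50 and Hill coefficient reported.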
On the technique in general: Displacement assays read how much labelled ligand stays bound in the presence of the test substance.
A word on the IC50: it is the concentration that inhibits the measured activity by half. Molecule `[N-]=[N+]=Nc1ccc(CCN2CCN(CCCN(c3ccc(F)cc3)c3ccc(F)cc3)CC2)cc1I` yielded an IC50 of 163 nM.
`[N-]=[N+]=Nc1ccc(CCN2CCN(CCOC(c3ccccc3)c3ccccc3)CC2)cc1I` came in with a half-maximal inhibitory concentration (IC50) of 5.61 nM.
As to `Fc1ccc(N(CCCN2CCN(Cc3ccc(N=C=S)cc3)CC2)c2ccc(F)cc2)cc1`, the IC50 is 75.4 nM. This IC50 is about 13-fold higher than that of the molecule before.
For `[N-]=[N+]=Nc1ccc(CCCN2CCN(CCCN(c3ccc(F)cc3)c3ccc(F)cc3)CC2)cc1I`, the IC50 was 282 nM.
`Fc1ccc(N(CCCN2CCN(CCc3ccc(N=C=S)cc3)CC2)c2ccc(F)cc2)cc1` yielded an IC50 of 68.3 nM.
Molecule `[N-]=[N+]=Nc1ccc(CN2CCN(CCCN(c3ccc(F)cc3)c3ccc(F)cc3)CC2)cc1I` had an IC50 of 242 nM. This IC50 lies about 3.5-fold higher than the previous one.
In the case of `Fc1ccc(N(CCCN2CCN(CCCc3ccc(N=C=S)c(I)c3)CC2)c2ccc(F)cc2)cc1`, the IC50 was found to be 95.5 nM.
`Fc1ccc(N(CCCN2CCN(CCCc3ccccc3)CC2)c2ccc(F)cc2)cc1` yielded an IC50 of 19.5 nM.
`Fc1ccc(N(CCCN2CCN(CCCc3ccc(N=C=S)cc3)CC2)c2ccc(F)cc2)cc1` returned an IC50 of 99.8 nM.
The figure for `Fc1ccc(N(CCCN2CCN(CCc3ccc(N=C=S)c(I)c3)CC2)c2ccc(F)cc2)cc1` is 66 nM.
With `Fc1ccc(N(CCCN2CCN(Cc3ccccc3)CC2)c2ccc(F)cc2)cc1` the figure was 29.7 nM.
